Reference: ChEMBL document CHEMBL5724801, “EUbOPEN Chemogenomics Library - Multiplex” (2024)
Values joined by “and” are separate entries in the source; they are usually repeats but may differ in a detail not shown here. Identical values can stand only once.

Tested on: Fibroblast
Assay: Multiplex assay against human fibroblast
Assay type: toxicity, cell-based
Summary of the method: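 Compound was added to live cells that had been stained at seeding with Hoechst33342, BioTracker Green Microtubule Cytoskeleton Dye, MitoTracker Red and Annexin V Alexa Fluor 680, and imaging followed on a CQ1 microscope at 37°C and 5% CO2. CellPathfinder machine-learning gating divided cells into Hoechst high-intensity objects or normal cells, normal cells into healthy, pyknosed or fragmented nuclei, and pyknosed cells into mitotic or apoptotic. Tubulin, mitochondrial-mass and membrane-permeability phenotypes are per cents of healthy-nucleus cells.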

[1] = 12 h, 1 µM, compound concentration 1 uM
[2] = 12 h, 10 µM, compound concentration 10 uM
[3] = 24 h, 1 µM, compound concentration 1 uM
[4] = 24 h, 10 µM, compound concentration 10 uM
[5] = 48 h, 1 µM, compound concentration 1 uM
[6] = 48 h, 10 µM, compound concentration 10 uM

COc1c(Nc2ccc(S(C)(=O)=O)nc2C)ncnc1OC1CCN(C(=O)OC(C)C)CC1 [ADP-597]
Population Apoptotic (%) [1]: 57% and 42% | Population Fragmented Nuclei (%) [1]: 14% and 27% | Population Healthy Nuclei (%) [1]: 71% and 40% | Population Hoechst High Intensity Objects (%) [1]: 3% and 4% | Population Membrane Permeable-Phenotype (%) [1]: 0% and 2% | Population Mitochondria Different-Phenotype (%) [1]: 10% and 7% | Population Mitotic Cells (%) [1]: 42% and 57% | Population Normal (%) [1]: 96% and 95% | Population Pyknosed Nuclei (%) [1]: 14% and 33% | Population Tubulin-Different-Phenotype (%) [1]: 34% and 27% | Total Cell Count [1]: 133 and 105 | Population Apoptotic (%) [2]: 44% and 39% | Population Fragmented Nuclei (%) [2]: 21% and 43% | Population Healthy Nuclei (%) [2]: 58% and 27% | Population Hoechst High Intensity Objects (%) [2]: 2% | Population Membrane Permeable-Phenotype (%) [2]: 0% and 11% | Population Mitochondria Different-Phenotype (%) [2]: 15% and 14% | Population Mitotic Cells (%) [2]: 56% and 60% | Population Normal (%) [2]: 97% and 98% | Population Pyknosed Nuclei (%) [2]: 20% and 28% | Population Tubulin-Different-Phenotype (%) [2]: 54% and 77% | Total Cell Count [2]: 127 and 100 | Population Apoptotic (%) [3]: 47% and 37% | Population Fragmented Nuclei (%) [3]: 17% and 25% | Population Healthy Nuclei (%) [3]: 67% and 50% | Population Hoechst High Intensity Objects (%) [3]: 4% and 10% | Population Membrane Permeable-Phenotype (%) [3]: 0% and 10% | Population Mitochondria Different-Phenotype (%) [3]: 1% and 2% | Population Mitotic Cells (%) [3]: 52% and 62% | Population Normal (%) [3]: 95% and 89% | Population Pyknosed Nuclei (%) [3]: 15% and 24% | Population Tubulin-Different-Phenotype (%) [3]: 27% and 48% | Total Cell Count [3]: 146 and 109 | Population Apoptotic (%) [4]: 52% and 27% | Population Fragmented Nuclei (%) [4]: 20% and 49% | Population Healthy Nuclei (%) [4]: 60% and 31% | Population Hoechst High Intensity Objects (%) [4]: 5% and 6% | Population Membrane Permeable-Phenotype (%) [4]: 0% and 10% | Population Mitochondria Different-Phenotype (%) [4]: 5% and 3% | Population Mitotic Cells (%) [4]: 47% and 72% | Population Normal (%) [4]: 94% and 93% | Population Pyknosed Nuclei (%) [4]: 18% and 19% | Population Tubulin-Different-Phenotype (%) [4]: 41% and 75% | Total Cell Count [4]: 131 and 99 | Population Apoptotic (%) [5]: 64% and 42% | Population Fragmented Nuclei (%) [5]: 25% and 28% | Population Healthy Nuclei (%) [5]: 63% and 51% | Population Hoechst High Intensity Objects (%) [5]: 2% and 9% | Population Membrane Permeable-Phenotype (%) [5]: 0% and 2% | Population Mitochondria Different-Phenotype (%) [5]: 4% and 0% | Population Mitotic Cells (%) [5]: 35% and 57% | Population Normal (%) [5]: 97% and 90% | Population Pyknosed Nuclei (%) [5]: 11% and 20% | Population Tubulin-Different-Phenotype (%) [5]: 30% and 59% | Total Cell Count [5]: 152 and 102 | Population Apoptotic (%) [6]: 73% and 75% | Population Fragmented Nuclei (%) [6]: 29% and 56% | Population Healthy Nuclei (%) [6]: 58% and 36% | Population Hoechst High Intensity Objects (%) [6]: 8% and 2% | Population Membrane Permeable-Phenotype (%) [6]: 0% and 2% | Population Mitochondria Different-Phenotype (%) [6]: 20% and 18% | Population Mitotic Cells (%) [6]: 26% and 25% | Population Normal (%) [6]: 91% and 97% | Population Pyknosed Nuclei (%) [6]: 12% and 7% | Population Tubulin-Different-Phenotype (%) [6]: 57% and 84% | Total Cell Count [6]: 131 and 108

CC(=O)Nc1cccc2c1c(Sc1ccc(Cl)cc1)c(C)n2CC(=O)O [AZD1981]
Population Apoptotic (%) [1]: 27% and 37% | Population Fragmented Nuclei (%) [1]: 18% and 31% | Population Healthy Nuclei (%) [1]: 61% and 47% | Population Hoechst High Intensity Objects (%) [1]: 1% and 3% | Population Mitochondria Different-Phenotype (%) [1]: 9% and 7% | Population Mitotic Cells (%) [1]: 72% and 62% | Population Normal (%) [1]: 98% and 96% | Population Pyknosed Nuclei (%) [1]: 19% and 21% | Population Tubulin-Different-Phenotype (%) [1]: 33% and 55% | Total Cell Count [1]: 173 and 118 | Population Apoptotic (%) [2]: 40% and 33% | Population Fragmented Nuclei (%) [2]: 16% and 35% | Population Healthy Nuclei (%) [2]: 64% and 42% | Population Hoechst High Intensity Objects (%) [2]: 3% and 4% | Population Membrane Permeable-Phenotype (%) [2]: 2% and 8% | Population Mitochondria Different-Phenotype (%) [2]: 3% and 0% | Population Mitotic Cells (%) [2]: 60% and 66% | Population Normal (%) [2]: 96% and 95% | Population Pyknosed Nuclei (%) [2]: 19% and 22% | Population Tubulin-Different-Phenotype (%) [2]: 24% and 35% | Total Cell Count [2]: 133 and 112 | Population Apoptotic (%) [3]: 53% and 36% | Population Fragmented Nuclei (%) [3]: 19% and 30% | Population Healthy Nuclei (%) [3]: 63% and 53% | Population Hoechst High Intensity Objects (%) [3]: 6% and 3% | Population Membrane Permeable-Phenotype (%) [3]: 2% and 7% | Population Mitochondria Different-Phenotype (%) [3]: 2% and 7% | Population Mitotic Cells (%) [3]: 46% and 63% | Population Normal (%) [3]: 93% and 96% | Population Pyknosed Nuclei (%) [3]: 16% and 15% | Population Tubulin-Different-Phenotype (%) [3]: 28% and 53% | Total Cell Count [3]: 168 and 128 | Population Apoptotic (%) [4]: 41% and 55% | Population Fragmented Nuclei (%) [4]: 13% and 36% | Population Healthy Nuclei (%) [4]: 68% and 43% | Population Hoechst High Intensity Objects (%) [4]: 4% and 6% | Population Mitochondria Different-Phenotype (%) [4]: 5% and 0% | Population Mitotic Cells (%) [4]: 58% and 45% | Population Normal (%) [4]: 95% and 93% | Population Pyknosed Nuclei (%) [4]: 18% and 20% | Population Tubulin-Different-Phenotype (%) [4]: 17% and 40% | Total Cell Count [4]: 135 and 104 | Population Apoptotic (%) [5]: 54% and 57% | Population Fragmented Nuclei (%) [5]: 23% and 34% | Population Healthy Nuclei (%) [5]: 61% and 54% | Population Hoechst High Intensity Objects (%) [5]: 6% and 3% | Population Membrane Permeable-Phenotype (%) [5]: 1% and 8% | Population Mitochondria Different-Phenotype (%) [5]: 6% and 2% | Population Mitotic Cells (%) [5]: 45% and 42% | Population Normal (%) [5]: 93% and 96% | Population Pyknosed Nuclei (%) [5]: 15% and 11% | Population Tubulin-Different-Phenotype (%) [5]: 33% and 52% | Total Cell Count [5]: 171 and 129 | Population Apoptotic (%) [6]: 64% and 40% | Population Fragmented Nuclei (%) [6]: 21% and 43% | Population Healthy Nuclei (%) [6]: 64% and 42% | Population Hoechst High Intensity Objects (%) [6]: 4% | Population Membrane Permeable-Phenotype (%) [6]: 0% and 11% | Population Mitochondria Different-Phenotype (%) [6]: 2% and 0% | Population Mitotic Cells (%) [6]: 35% and 60% | Population Normal (%) [6]: 95% | Population Pyknosed Nuclei (%) [6]: 13% and 15% | Population Tubulin-Different-Phenotype (%) [6]: 25% and 54% | Total Cell Count [6]: 134 and 105

Cc1cc(Nc2ncc(Cl)c(Nc3ccccc3S(=O)(=O)C(C)C)n2)c(OC(C)C)cc1C1CCNCC1 [CERITINIB]
Population Apoptotic (%) [1]: 11.76% and 21.15% | Population Fragmented Nuclei (%) [1]: 7.37% and 5.85% | Population Healthy Nuclei (%) [1]: 53.46% and 68.78% | Population Hoechst High Intensity Objects (%) [1]: 0% | Population Membrane Permeable-Phenotype (%) [1]: 4.31% and 0.71% | Population Mitochondria Different-Phenotype (%) [1]: 43.1% and 31.21% | Population Mitotic Cells (%) [1]: 88.24% and 78.85% | Population Normal (%) [1]: 100% | Population Pyknosed Nuclei (%) [1]: 39.17% and 25.37% | Population Tubulin-Different-Phenotype (%) [1]: 63.79% and 60.99% | Total Cell Count [1]: 217 and 205 | Population Apoptotic (%) [2]: 42.37% and 52.35% | Population Fragmented Nuclei (%) [2]: 13.51% and 3.96% | Population Healthy Nuclei (%) [2]: 22.7% and 22.28% | Population Hoechst High Intensity Objects (%) [2]: 0% | Population Mitochondria Different-Phenotype (%) [2]: 7.14% and 6.67% | Population Mitotic Cells (%) [2]: 57.63% and 47.65% | Population Normal (%) [2]: 100% | Population Pyknosed Nuclei (%) [2]: 63.78% and 73.76% | Population Tubulin-Different-Phenotype (%) [2]: 38.1% and 77.78% | Total Cell Count [2]: 185 and 202 | Population Apoptotic (%) [3]: 20% and 32.43% | Population Fragmented Nuclei (%) [3]: 9.43% and 7.69% | Population Healthy Nuclei (%) [3]: 68.03% and 74.52% | Population Hoechst High Intensity Objects (%) [3]: 0% | Population Membrane Permeable-Phenotype (%) [3]: 4.22% and 0% | Population Mitochondria Different-Phenotype (%) [3]: 29.52% and 27.74% | Population Mitotic Cells (%) [3]: 80% and 67.57% | Population Normal (%) [3]: 100% | Population Pyknosed Nuclei (%) [3]: 22.54% and 17.79% | Population Tubulin-Different-Phenotype (%) [3]: 62.05% and 63.23% | Total Cell Count [3]: 244 and 208 | Population Apoptotic (%) [4]: 65.28% and 58.33% | Population Fragmented Nuclei (%) [4]: 19.9% and 22.16% | Population Healthy Nuclei (%) [4]: 43.37% and 59.28% | Population Hoechst High Intensity Objects (%) [4]: 0% | Population Mitochondria Different-Phenotype (%) [4]: 12.94% and 7.83% | Population Mitotic Cells (%) [4]: 34.72% and 41.67% | Population Normal (%) [4]: 100% | Population Pyknosed Nuclei (%) [4]: 36.73% and 18.56% | Population Tubulin-Different-Phenotype (%) [4]: 37.65% and 81.74% | Total Cell Count [4]: 196 and 194 | Population Fragmented Nuclei (%) [5]: 13.85% and 7.43% | Population Healthy Nuclei (%) [5]: 77.7% and 84.65% | Population Hoechst High Intensity Objects (%) [5]: 0% | Population Membrane Permeable-Phenotype (%) [5]: 1.74% and 1.75% | Population Mitochondria Different-Phenotype (%) [5]: 11.74% and 9.94% | Population Mitotic Cells (%) [5]: 88% and 50% | Population Normal (%) [5]: 100% | Population Pyknosed Nuclei (%) [5]: 8.45% and 7.92% | Population Tubulin-Different-Phenotype (%) [5]: 36.09% and 50.88% | Total Cell Count [5]: 296 and 202 | Population Apoptotic (%) [6]: 73.33% and 50% | Population Fragmented Nuclei (%) [6]: 20.63% and 58.73% | Population Healthy Nuclei (%) [6]: 71.43% and 38.1% | Population Hoechst High Intensity Objects (%) [6]: 0% | Population Mitotic Cells (%) [6]: 26.67% and 50% | Population Normal (%) [6]: 100% | Population Pyknosed Nuclei (%) [6]: 7.94% and 3.17% | Population Tubulin-Different-Phenotype (%) [6]: 31.85% and 58.33% | Total Cell Count [6]: 189
